Source: PubChem
MEKK2 WT-MEK5 – raises or lowers MEK5 binding to wildtype human MEKK2 PB1 domain | Q9Y2U5 | bead flow cytometry, Alexa488-MEK5 binding to MEKK2 WT; actives lie on both sides | binding response (% of control), % at 10 µM | actives 1.1% (n = 290,000) | AID 1531; in the data active means binding response below about 67% or above about 130%; inconclusive means no clear call, values can overlap the other calls; inactive means in between
UBC13 polyUb – inhibitors of human UBC13 polyubiquitin chain formation | P61088 | TR-FRET | inhibition, % at 20 µM | actives 0.47% (n = 330,000) | AID 485273; in the data active means inhibition above about 45%, passing the limit was not always enough; inconclusive means no clear call, values can overlap the other calls
Target sequence (P61088 whole entry, looked up): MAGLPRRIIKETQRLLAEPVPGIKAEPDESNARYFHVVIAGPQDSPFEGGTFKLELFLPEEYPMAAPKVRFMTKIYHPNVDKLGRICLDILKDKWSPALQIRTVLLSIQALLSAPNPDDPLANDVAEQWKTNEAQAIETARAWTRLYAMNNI
Apaf1 inhib – blocks human Apaf-1 apoptosome activity. actives 0.71% (n = 330,000). inhibition, % at 20 µM. O14727. reconstituted apoptosome caspase-3 activity, DEVD-Rh110 fluorescence; active means inhibition of at least 40% at 20 µM
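detection = Rh110 fluorescence intensity | test system = biochemical Apaf-1 apoptosome reconstitution | also added = cytochrome c and DEVD-Rh110 substrate | schedule = 30 min plus 50 min, RT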
MEKK3 PB1 HTS – modulators (inhibitors or enhancers) of MEK5 binding to human MEKK3 PB1 domain; Q99759; bead-based flow cytometry, Alexa488-MEK5 binding to MEKK3; actives lie on both sides; 0 = blocked by unlabeled MEK5, 100 = vehicle; binding response (% of control), % at 10 µM; actives 1.4% (n = 290,000); AID 1529;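 active means binding response more than 3 SD above or below the average of its plate-row segment, actives on both sides; inconclusive means wells at one plate position flagged as instrument error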;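 further: Alexa488 bead fluorescence after subtracting the streptavidin-only scavenger bead signal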
MEKK2 mut-MEK5 – signal of MEK5 binding to mutant human MEKK2 PB1 domain. percent response, % at 10 µM. bead flow cytometry, Alexa488-MEK5 binding to MEKK2 mutant. AID 1530. actives 0.35% (n = 290,000); in the data active means percent response above about 24%, passing the limit was not always enough
UCH37 DUB inh – blocks the human deubiquitinase UCH37; Q9Y5K5; purified proteasome/UCH37, Ub-AMC cleavage fluorescence; inhibition, % (no concentration beside the values); actives 0.33% (n = 330,000);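 active means mean inhibition over replicate wells above about 20%, limit read from the data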
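Schedule: 30 min plus 25 min, room temperature / Material: human UCH37 within purified proteasomes / Technique: AMC fluorescence intensity at 355/460 nm / Buffer or medium: pH 7.4 Tris-HCl (50 mM) with ovalbumin, ATP-MgCl2, DTT / Controls: wells without proteasome as full block, compound-free enzyme plus substrate as uninhibited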
Casp3 counter – inhibits human caspase-3 in UBC13 counter-screen | shares compounds with UBC13 polyUb | Recombinant caspase-3, Caspase-Glo 3/7 luminescence, 60 min | inhibition, % at 20 µM | actives 4% (n = 1,400);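 active means mean inhibition across replicates above about 26%, limit read from the data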
Target sequence (P42574 whole entry, looked up): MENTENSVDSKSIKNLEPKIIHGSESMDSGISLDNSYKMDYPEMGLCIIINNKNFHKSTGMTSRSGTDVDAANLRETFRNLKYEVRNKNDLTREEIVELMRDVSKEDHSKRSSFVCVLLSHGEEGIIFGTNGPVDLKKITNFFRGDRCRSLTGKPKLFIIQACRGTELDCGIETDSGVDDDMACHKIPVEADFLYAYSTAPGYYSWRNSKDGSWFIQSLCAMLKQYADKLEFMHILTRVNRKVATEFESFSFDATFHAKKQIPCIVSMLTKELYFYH
UBC13 conf – human UBC13 polyubiquitin inhibition, confirmed; actives 68% (n = 1,400); UBC13 polyubiquitination, TR-FRET, biochemical; shares compounds with UBC13 polyUb; inhibition, % at 10 µM; in the data active means inhibition above about 45%; inconclusive means no clear call, values can overlap the other calls
Of the large screens only hits and unclear results are named; the others gave an inactive call (follow-up assays come after a bar, where shown). The list is not random: actives were taken first. Their share in the collection is about 3%.

C/C(=N\NC(=O)CSCc1ccc([N+](=O)[O-])cc1)c1ccccc1	UBC13 polyUb 91 (no result: UCH37 DUB inh) | Casp3 counter inactive | UBC13 conf 109
O=C(OCc1nc2scc(-c3ccccc3)c2c(=O)[nH]1)c1cc([N+](=O)[O-])ccc1Cl	UBC13 polyUb 46 | Casp3 counter inactive | UBC13 conf inactive
COc1ccccc1NC(=O)CN1CCC(n2nnc3cc(F)ccc32)CC1	UBC13 polyUb 70 | Casp3 counter inactive | UBC13 conf 69
COc1ccc(C(OC(=O)c2c(C)noc2C)C(=O)NC2CCCC2)cc1 (stereo not given)	none
CC1(C)Cc2c(c(N3CCOCC3)nc3sc4c(=O)[nH]cnc4c23)CS1	UBC13 polyUb 50 | Casp3 counter inactive | UBC13 conf 54
Cc1cc(C)cc(OCC(O)CN2CCC(CN3C(=O)c4cccc5cccc(c45)C3=O)CC2)c1 (stereo not given)	none (no result: MEKK2 WT-MEK5, MEKK3 PB1 HTS, MEKK2 mut-MEK5)
N=C(N)c1ccc(/C=C/c2ccc(C(=N)N)cc2O)cc1	UBC13 polyUb 84 | Casp3 counter inactive | UBC13 conf 110
CN(CCCNC(=O)CCc1cn(C)c2ccccc12)C1CCCCC1	none
COc1cccc(NC(=O)N2CCCC2C(=O)NCc2ccccc2F)c1 (stereo not given)	none
CC1CCCC(NC(=O)CSc2ncnc3ccccc23)C1C (stereo not given)	UBC13 polyUb 46 (no result: MEKK2 WT-MEK5, MEKK3 PB1 HTS, MEKK2 mut-MEK5) | Casp3 counter inactive | UBC13 conf inactive
Cc1ccccc1S(=O)(=O)NNC(=O)C(=O)NNc1ccccn1	none (no result: MEKK2 WT-MEK5, MEKK3 PB1 HTS, MEKK2 mut-MEK5)
CN(CCNC(=O)C1CCN(c2ncnc3c2nc2n3CCCCC2)CC1)Cc1ccccc1	UBC13 polyUb 91 | Casp3 counter inactive | UBC13 conf 106
Cc1nn(-c2ccc(C(=O)O)cc2)c(=O)c2ccccc12	none
O=S(=O)(NC1CCCCC1)c1ccc(Cl)nc1	UBC13 polyUb 50 | Casp3 counter inactive | UBC13 conf inactive
Cc1ccccc1NC(=S)NCCc1ccccn1	none
CCOc1ccc(NC(=O)CCS(=O)(=O)c2ccc(C)cc2)cc1	none
COc1ccc(CN2CCN(c3ccc(F)cc3)CC2)c(OC)c1OC	none
CSCCC(NC(=O)c1ccccc1Cl)C(=O)NCC1COc2ccccc2O1 (stereo not given)	none (no result: MEKK2 WT-MEK5, MEKK3 PB1 HTS, MEKK2 mut-MEK5)
CC(=O)Nc1ccc(S(=O)(=O)NNC(=O)C(=O)NNc2ccccn2)cc1	UBC13 polyUb 58 | Casp3 counter inactive | UBC13 conf 95
O=C(CCCN1C(=O)/C(=C/c2ccccc2Cl)SC1=S)NNC(=O)c1ccc(Cl)cc1	UBC13 polyUb 58 | Casp3 counter inactive | UBC13 conf 83
Cc1ccc(C)c(S(=O)(=O)c2c[nH]c(=S)[nH]c2=O)c1	UBC13 polyUb 45.1 | Casp3 counter inactive | UBC13 conf inconclusive
CCn1c(=O)c(C(=O)NCCN2CCCCC2)c(O)c2ccccc21	UBC13 polyUb 48.0 | Casp3 counter inactive | UBC13 conf 55.3
Cc1ccc(N2CCN(C(=O)CCc3nc4ccccc4[nH]3)CC2)c(C)c1	none
